These results are taken from ChEMBL document CHEMBL4321802, “Antioxidant-Conjugated 1,2,4-Triazolo[4,3-a]pyrazin-3-one Derivatives: Highly Potent and Selective Human A2A Adenosine Receptor Antagonists Possessing Protective Efficacy in Neuropathic Pain” (J Med Chem, 2019).

pIC50, pKi: −log10 of the molar value. Active and inactive are the calls of the source.

Data set [1] deals with T1, Adenosine receptor A1 (Homo sapiens, UniProt P30542).
T1 sequence (P30542 whole entry): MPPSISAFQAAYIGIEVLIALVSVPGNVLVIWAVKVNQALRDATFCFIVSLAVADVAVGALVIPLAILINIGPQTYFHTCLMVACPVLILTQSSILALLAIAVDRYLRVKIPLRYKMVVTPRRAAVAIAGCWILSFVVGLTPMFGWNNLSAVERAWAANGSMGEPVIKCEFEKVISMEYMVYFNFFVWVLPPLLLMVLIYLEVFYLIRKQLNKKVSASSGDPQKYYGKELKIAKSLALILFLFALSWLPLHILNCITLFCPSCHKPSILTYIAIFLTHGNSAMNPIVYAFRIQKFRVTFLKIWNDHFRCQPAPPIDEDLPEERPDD
Kind of data set: Displacement of [3H]CCPA from human adenosine A1 receptor expressed in CHO cell membranes by radioligand competition assay. The essentials: (§1)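 Membranes from stably transfected CHO cells were made by 1000 g, then 100 000g spins. hA1 used 1.0 nM [³H]CCPA in 50 mM Tris/HCl pH 7.4. hA3 used 1.0 nM [³H]HEMADO in 50 mM Tris/HCl, 10 mM MgCl2, 1 mM EDTA, pH 8.25. Ki from competition curves, each concentration tested three to five times in triplicate, mean ± S.E.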

The target in data set [2] is T2, Adenosine receptor A2a (Homo sapiens, UniProt P29274). Kind of data set: Displacement of [3H]NECA from human adenosine A2A receptor expressed in CHO cell membranes by radioligand competition assay.
T2 sequence (P29274 whole entry): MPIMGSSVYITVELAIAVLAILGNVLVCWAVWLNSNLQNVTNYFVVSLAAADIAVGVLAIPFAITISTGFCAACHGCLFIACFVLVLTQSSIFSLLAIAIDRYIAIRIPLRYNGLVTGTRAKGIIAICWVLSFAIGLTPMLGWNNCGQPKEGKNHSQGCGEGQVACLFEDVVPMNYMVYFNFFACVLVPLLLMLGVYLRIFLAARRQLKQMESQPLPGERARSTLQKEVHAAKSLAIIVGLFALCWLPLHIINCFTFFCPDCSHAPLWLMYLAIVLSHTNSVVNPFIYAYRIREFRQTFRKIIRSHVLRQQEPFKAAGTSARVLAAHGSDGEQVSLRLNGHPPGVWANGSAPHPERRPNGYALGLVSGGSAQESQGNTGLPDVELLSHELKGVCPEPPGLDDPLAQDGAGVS
Data set [3] concerns the target T3, Adenosine receptor A3 (Homo sapiens, UniProt P0DMS8).
T3 sequence (P0DMS8 whole entry): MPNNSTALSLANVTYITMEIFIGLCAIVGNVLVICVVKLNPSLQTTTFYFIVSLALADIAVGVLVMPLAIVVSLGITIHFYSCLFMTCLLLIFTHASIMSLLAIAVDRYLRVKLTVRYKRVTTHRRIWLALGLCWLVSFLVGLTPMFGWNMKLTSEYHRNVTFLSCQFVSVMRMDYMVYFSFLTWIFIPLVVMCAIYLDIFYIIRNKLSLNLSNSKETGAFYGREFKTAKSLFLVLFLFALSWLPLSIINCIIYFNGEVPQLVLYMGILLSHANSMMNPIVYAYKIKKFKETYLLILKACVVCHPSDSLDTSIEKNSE
Kind of data set: Displacement of [3H]HEMADO from human adenosine A3 receptor expressed in CHO cell membranes by radioligand competition assay. The method in brief:
as §1
Background: In a radioligand displacement assay an active substance lowers the binding of a labelled ligand.

The target in data set [4] is T4, Adenosine receptor A2b (Homo sapiens, UniProt P29275).
T4 sequence (P29275 whole entry): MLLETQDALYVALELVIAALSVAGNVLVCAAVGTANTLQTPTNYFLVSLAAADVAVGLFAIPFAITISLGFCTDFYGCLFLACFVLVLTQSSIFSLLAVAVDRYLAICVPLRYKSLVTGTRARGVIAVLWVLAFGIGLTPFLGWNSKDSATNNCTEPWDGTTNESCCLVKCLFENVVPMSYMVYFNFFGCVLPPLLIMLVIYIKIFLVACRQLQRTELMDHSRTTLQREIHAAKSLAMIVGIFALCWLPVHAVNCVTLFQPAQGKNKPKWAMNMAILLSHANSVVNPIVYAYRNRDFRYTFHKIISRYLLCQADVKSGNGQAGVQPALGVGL
As to the kind of experiment: Antagonist activity at human adenosine A2B receptor expressed in CHO cells assessed as inhibition of NECA-stimulated adenylyl cyclase activity by Glo-sensor cAMP assay. The format is functional, cell-based. The method in brief: (§2)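 CHO cells stably expressing hA2A or hA2B AR and transiently the GloSensor cAMP biosensor. Cells were equilibrated 2 h at rt in CO2-independent medium with 3% v/v GloSensor reagent and 10% FBS. Compounds at graded concentrations were tested against NECA-induced cAMP rise; luminescence as % of maximal RLU. IC50 from nonlinear regression. Three to five runs in triplicate, mean ± S.E.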
For orientation: Changes in cAMP serve as a functional read-out for many G protein-coupled receptors.

Data set [5] addresses T2, Adenosine receptor A2a. Kind of data set: Antagonist activity at human adenosine A2A receptor expressed in CHO cells assessed as inhibition of NECA-stimulated adenylyl cyclase activity by Glo-sensor cAMP assay. The data set is classed as functional, cell-based. The method in brief:
as §2

Data set [6] deals with Microglia. As to the kind of experiment: Neuroprotective activity against 10 uM Oxaliplatin-induced neurotoxicity in Sprague-Dawley rat microglia assessed as cell viability at 10 uM incubated fro 24 hrs by MTT assay (reference value: 33.2 +/- 1.3%). The data set is classed as functional. On the technique in general: Tetrazolium dyes change colour on reduction, which living cells bring about.

Data set [7] concerns Microglia. Kind of data set: Neuroprotective activity against 30 uM Oxaliplatin-induced neurotoxicity in Sprague-Dawley rat microglia assessed as cell viability at 10 uM incubated fro 24 hrs by MTT assay (reference value: 19.1 +/- 0.8%). The format is functional.
Data set [8] is described as follows: Half life in 50 mM Tris buffer. The format is physicochemical. The essentials:
(§3)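 Compounds incubated at 37 °C in 50 mM Tris buffer pH 7.4 or in pooled healthy-volunteer human plasma (stored -80 °C). Concentration followed over time by LC-MS/MS; t1/2 taken from the decay rate of ln(concentration) versus time. Half-lives above 240 min cannot be resolved and are given as ≥240. Ketoprofen ethyl ester served as plasma-activity reference.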

The nature of data set [9]: Half life in human plasma. The format is ADME, cell-free. The method in brief:
as §3

The subject of data set [10] is Mus musculus. Kind of data set: Analgesic activity in CD1 albino mouse model of oxaliplatin-induced neuropathy hypersensitivity assessed as increase pain threshold at 10 to 30 mg/kg, po dosed from day 14 post oxaliplatin challenge and measured after 15 to 45 mins post dose by cold plate test. The format is functional, organism-based. The method in brief: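 Male CD-1 mice (22–25 g) given oxaliplatin 2.4 mg kg⁻¹ i.p. in 5% glucose on days 1-2, 5-9 and 12-14; controls got vehicle. On day 14, compounds suspended in 1% carboxymethylcellulose were given once p.o. Cold plate held at 4 °C ± 1 °C; latency to first hind-paw licking/lifting recorded, 60 s cut-off. Mean ± SEM, two experimental sets; one-way ANOVA with Bonferroni.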

Data set [11] concerns the target Adenosine receptor A2a (Rattus norvegicus, UniProt P30543). Kind of data set: Displacement of [3H]NECA from rat adenosine A2A receptor expressed in CHO cell membranes by radioligand competition assay.

Chain of Adenosine receptor A2a (Rattus norvegicus, UniProt P30543) (P30543 whole entry): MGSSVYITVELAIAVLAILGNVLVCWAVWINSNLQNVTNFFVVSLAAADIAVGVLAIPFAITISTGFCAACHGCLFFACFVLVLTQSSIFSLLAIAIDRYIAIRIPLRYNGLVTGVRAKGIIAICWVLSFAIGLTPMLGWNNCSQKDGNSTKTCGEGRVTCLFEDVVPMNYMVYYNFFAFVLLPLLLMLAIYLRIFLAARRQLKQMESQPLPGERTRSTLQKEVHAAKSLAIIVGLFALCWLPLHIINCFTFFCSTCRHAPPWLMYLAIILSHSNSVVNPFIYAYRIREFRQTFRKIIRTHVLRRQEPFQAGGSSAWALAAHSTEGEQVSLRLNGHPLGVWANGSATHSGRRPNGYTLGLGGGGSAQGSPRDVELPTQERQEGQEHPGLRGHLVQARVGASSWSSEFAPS

Consider `Nc1nc(-c2ccc3c(c2)OCO3)cn2c(=O)n(-c3ccccc3)nc12`, for which the pKi (in general, the negative decadic logarithm of the Ki, by convention in mol/L) in data set [1] was 7.89; in data set [2] it was 8.13; in data set [3], 7.42. Further, the pIC50 (usually the IC50 on a negative log10 scale, so that one unit is a factor of ten) in [4] was less than 4.52.

Regarding `CC(C)(C)c1cc(C(=O)NCCOc2ccc(-c3cn4c(=O)n(-c5ccccc5)nc4c(N)n3)cc2)cc(C(C)(C)C)c1O`, the results for the pKi in data set [1], in [2] and in [3] were 4.86, 4.83 and less than 4.52, respectively. For the same compound, the pIC50 in [4] was less than 4.52.

Consider `COc1c(C(C)(C)C)cc(-c2cn3c(=O)n(-c4ccccc4)nc3c(N)n2)cc1C(C)(C)C`, for which the values for the pKi in [1], in data set [2] and in [3] were 6.96, 6.85 and less than 4.52, respectively. Also, the pIC50 in data set [4] was less than 4.52.

Regarding `CC(C)(C)c1cc(-c2cn3c(=O)n(-c4ccccc4)nc3c(N)n2)ccc1O`, the results for the pKi in [1], in data set [2] and in data set [3] were less than 4.52, 8.07 and less than 4.52, respectively. For the same compound, the pIC50 is less than 4.52 in [4] and 6.75 in data set [5]. For the same compound, the Activity worked out at 46.4% in [6] and 28.6% in data set [7]. The half-life (commonly the time needed for the level to fall by half in the phase considered) in data set [8] is no less than 240 min; in [9] it was 122 min.

`COc1cc(O)ccc1-c1cn2c(=O)n(-c3ccccc3)nc2c(N)n1`: the pKi in data set [1] is 7.53; in data set [2], 7.77; in data set [3] it was 4.95. Besides, in data set [4], the pIC50 was less than 4.52.

Turning to `COc1cc(-c2cn3c(=O)n(-c4ccccc4)nc3c(N)n2)cc(OC)c1OC`, the pKi in [1] is 7.26; in data set [2], 8.46; in [3] it was 6.67. In addition, the pIC50 in data set [4] is less than 4.52.

Regarding `Cc1cc(-c2cn3c(=O)n(-c4ccccc4)nc3c(N)n2)cc(C)c1O`, the pKi was 7.67 in data set [1], 8.60 in data set [2] and 7.00 in data set [3]. For the same compound, the pIC50 in data set [4] was less than 4.52.

With `Nc1nc(-c2ccc(O)c(O)c2)cn2c(=O)n(-c3ccccc3)nc12`, the results for the pKi in data set [1], in data set [2] and in data set [3] were 7.37, 8.28 and 6.02, respectively. Also, the negative-log IC50 (pIC50) in [4] was less than 4.52.

For `NCCC(=O)Nc1ccc(-c2cn3c(=O)n(-c4ccccc4)nc3c(N)n2)cc1`, the pKi in [1] was 6.32; in data set [2], 9.23; in [3], 6.29. For the same compound, the pIC50 in [4] was 5.02.

For the compound `Nc1ccc(-c2cn3c(=O)n(-c4ccccc4)nc3c(N)n2)cc1`, the values for the pKi in data set [1], in data set [2] and in data set [3] were 7.47, 7.64 and 6.60, respectively. The pIC50 in data set [4] is less than 4.52.

Consider `Nc1nc(-c2ccc(NC(=O)CCNC(=O)CCCCC3CCSS3)cc2)cn2c(=O)n(-c3ccccc3)nc12` (configuration not stated), for which the pKi in data set [1] is 5.87; in data set [2] it was 7.44; in data set [3], less than 4.52. The pIC50 was less than 4.52 in [4] and 6.53 in [5]. Besides, the Activity in data set [6] stood at 38.9%; in data set [7], 18.3%. Also, the half-life in [8] was no less than 240 min; in data set [9], 41 min.

Regarding `C=CC(=O)Nc1ccc(-c2cn3c(=O)n(-c4ccccc4)nc3c(N)n2)cc1`, the negative-log Ki (pKi) in [1] is 6.58; in data set [2], 8.74; in data set [3], less than 4.52. For the same compound, in data set [4], the pIC50 is less than 4.52.

In the case of `N#CCOc1ccc(-c2cn3c(=O)n(-c4ccccc4)nc3c(N)n2)cc1`, the pKi in [1] is less than 4.52; in data set [2] it was 8.09; in data set [3] it was less than 4.52; in data set [11], 7.41. The pIC50 in data set [4] is less than 4.52; in data set [5] it was 6.80. Further, the Activity in data set [6] was 48.7%; in [7] it was 23%. Moreover, the outcome in data set [10] was Active. For the same compound, the half-life in [8] and in data set [9] was no less than 240 min throughout.

As to `COc1c(C)cc(-c2cn3c(=O)n(-c4ccccc4)nc3c(N)n2)cc1C`, the pKi in data set [1] is 8.35; in [2] it was 9.77; in data set [3] it was 8.07. In [4], the pIC50 was less than 4.52.

On to `Nc1nc(-c2ccc(NC(=O)CCCCC3CCSS3)cc2)cn2c(=O)n(-c3ccccc3)nc12` (configuration not stated), for which the figures for the pKi in data set [1], in data set [2] and in data set [3] were 8.08, 8.30 and less than 4.52, respectively. The pIC50 in [4] is less than 4.52.

For the compound `Nc1nc(-c2cc(O)c(O)c(O)c2)cn2c(=O)n(-c3ccccc3)nc12`, the results for the pKi in [1], in [2] and in [3] were 6.76, 7.02 and 5.25, respectively. Moreover, the negative logarithm of the IC50 (pIC50) in data set [4] was 4.76.

`NCCOc1ccc(-c2cn3c(=O)n(-c4ccccc4)nc3c(N)n2)cc1`: the results for the pKi in data set [1], in data set [2] and in data set [3] were 6.54, 7.83 and 5.67, respectively. The pIC50 in [4] was less than 4.52.

As for `COc1ccc(-c2cn3c(=O)n(-c4ccccc4)nc3c(N)n2)c(OC)c1`, the pKi in data set [1] was 7.55; in data set [2], 8.62; in [3] it was 6.93. Moreover, the pIC50 in data set [4] was less than 4.52.

For the compound `NC(=O)COc1ccc(-c2cn3c(=O)n(-c4ccccc4)nc3c(N)n2)cc1`, the pKi is 6.41 in data set [1], 7.59 in data set [2] and 6.22 in [3]. The pIC50 in data set [4] is less than 4.52.

Turning to `COc1ccc(-c2cn3c(=O)n(-c4ccccc4)nc3c(N)n2)cc1OC`, the values for the pKi in data set [1], in data set [2] and in [3] were 7.23, 8.24 and 7.10, respectively. In addition, in [4], the pIC50 was less than 4.52.
